Rows were chosen to be rich in hits. Some 1.3% of all compounds tested hit in one or more screens of this group.
Tn6 DDE FP: inhibitors of Tn6 peptide binding to fibrin DD(E), primary screen, biochemical, fluorescence polarization, human fibrin, Tn6 probe | Fibrin DD(E) TRITC-Tn6 fluorescence polarization displacement | inhibition, % at 8.3 µM | 370,000 compounds, 0.21% hits | AID 720509, 2013;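 active = inhibition above a per-campaign cutoff: mean of compounds within control limits plus 3 SD, cut at about 15% in these data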;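 note: 0% = median of all compound wells on the plate and 100% = blocking peptide control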
Target sequence (P02675 whole entry, looked up): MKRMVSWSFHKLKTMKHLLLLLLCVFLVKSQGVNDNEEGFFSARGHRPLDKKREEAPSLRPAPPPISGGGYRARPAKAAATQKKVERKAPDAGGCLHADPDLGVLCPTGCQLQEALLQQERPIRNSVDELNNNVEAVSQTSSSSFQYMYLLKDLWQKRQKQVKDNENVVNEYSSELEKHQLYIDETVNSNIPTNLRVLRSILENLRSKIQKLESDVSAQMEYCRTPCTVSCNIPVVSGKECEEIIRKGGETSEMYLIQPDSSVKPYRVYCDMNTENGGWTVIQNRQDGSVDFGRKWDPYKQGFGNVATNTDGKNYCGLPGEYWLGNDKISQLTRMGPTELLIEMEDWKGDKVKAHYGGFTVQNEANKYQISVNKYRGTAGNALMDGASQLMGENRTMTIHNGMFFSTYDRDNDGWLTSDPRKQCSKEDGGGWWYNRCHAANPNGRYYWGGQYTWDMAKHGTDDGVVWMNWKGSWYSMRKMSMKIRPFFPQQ
Tn7 DDE FP: inhibitors of Tn7 peptide binding to fibrin DD(E), primary screen, biochemical, fluorescence polarization, human fibrin, Tn7 probe | AID 720508, 2013 | FP displacement of FITC-Tn7 peptide from fibrin DD(E); 0% = median of compound wells per plate | Fibrinogen beta chain (Homo sapiens), P02675 | 370,000 compounds, 0.13% hits | inhibition, % at 8.3 µM;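 active = inhibition above the mean of compounds falling within the control limits plus 3 SD of them, cut at about 14% in these data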;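 note: 0% = plate median of compound wells and 100% = 10 µM Aha-Tn7 peptide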
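assay system = human clot-derived fibrin DD(E) complex | quantity = Fibrin-DD(E) at 2 µM final | timing = 10 min preincubation, 3 h with tracer, room temperature | signal = fluorescence polarization | measure = percent inhibition | benchmarks = high control wells with 10 µM unlabelled Aha-Tn7 peptide (full inhibition) | replicates = singlicate testing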
CRFBP-R2 block: antagonists of CRF-BP/CRF-R2 complex, primary screen, cell-based, HEK293, calcium dye fluorescence, uHTS. CRF-induced calcium fluorescence. inhibition, % at 11.8 µM. 350,000 compounds, 0.59% hits. AID 588475, 2011;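 active = inhibition of the ligand-induced calcium signal above about 50% at the single tested concentration, limit read from the data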
CRFR2-BP ag: agonists of CRF-BP/CRF-R2 complex, primary screen, cell-based, HEK293, calcium dye fluorescence, uHTS. CRF-binding protein / CRF receptor 2 complex (human). calcium dye fluorescence (FLIPR); percent of saturating CRF peptide response. 350,000 compounds, 0.46% hits. activation, % at 13.2 µM;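 active = activation of at least 50%, plus an integration ratio under a set limit after plate pattern correction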;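 note: plate controls were neutral control wells without compound for no effect and CRF at EC100 for full effect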
* marks the source's active call; other numbers are inactive results; . = no result shown; ! = repeats disagree.

SMILES	Tn6 DDE FP	Tn7 DDE FP	CRFBP-R2 block	CRFR2-BP ag
CCOC(=O)c1c(C)[nH]c(C)c1C(=O)COC(=O)/C=C/c1ccc(OC(F)F)cc1	4	-10	14	0
COCCCNC(=O)c1ccc(Cn2c(=O)c3ccccc3n(CC(=O)NCc3ccco3)c2=O)cc1	9	-1	3	0
COC(=O)c1ccc(OCC(O)CN2C(=O)c3ccccc3S2(=O)=O)cc1 (stereo not given)	1	5	58*	10
Cc1nn(-c2ccccc2)c(C)c1/C=N\NC(=O)CSc1nc2ccccc2n1Cc1ccc(Cl)cc1	0	5	.	.
CCOc1ccc(N=Nc2c(=O)[nH]n3c(=O)cc(C)[nH]c23)cc1	-2	3	0	-2
C[C@H]1[C@@H](OC(=O)NCc2ccccc2)CC[C@@]23CCCN2C(=O)CCC[C@@H]13	3	-1	.	.
CC1=C(C(=O)c2ccccc2)C(c2cccc([N+](=O)[O-])c2)NC(=S)N1 (stereo not given)	5	-2	4	-3
CCn1c(SCC(=O)N/N=C/c2cccc(Oc3ccccc3)c2)nnc1-c1ccccc1	-2	1	.	.
Cc1cccc(C)c1OCC(=O)N=Nc1c(O)[nH]c2ccc(Br)cc12	2	-5	10	-2
COc1ccc(/C=C/C(=O)NC(=S)Nc2ccc(S(=O)(=O)Nc3cc(OC)ncn3)cc2)cc1	2	7	58*	-2
COc1ccc(NC(=O)c2c(F)cccc2F)cc1S(=O)(=O)Nc1ccc(Br)cc1	4	7	63*	5
CC(C)(C)N1CC2([N+](=O)[O-])CN(C(C)(C)C)CC([N+](=O)[O-])(C1)C2	-2	5	-122	167*
C[C@H](O)[C@@H]1CN2CCc3c([nH]c4cccc(-c5ccccc5)c34)[C@@H]2C[C@@H]1N(C)C(=O)c1ccco1	6	0	.	.
Cc1cc(C)cc(NC(=O)c2ccc(N3C(=O)C4CCCCC4C3=O)cc2)c1 (stereo not given)	6	-3	75*	-1
COP(=O)(OC)c1nc(-c2ccc([N+](=O)[O-])cc2)oc1N1CCCCC1	0	0	-44	54*
N#C/C(=C/c1ccc(N2CCOCC2)o1)c1nc2ccccc2[nH]1	-2	-4	-99	128*
Nc1cccc(N2C(=O)c3cccc4c(N)ccc(c34)C2=O)c1	1	30*	-120	162*
O=C(Nc1cc(C(F)(F)F)cc(C(F)(F)F)c1)Nc1cnn(-c2ccc([N+](=O)[O-])cc2)c1C(F)(F)F	-1	0	-29	58*
COC(=O)[C@]12CCCCC=C1N(Cc1ccc(OC)cc1)C(=O)[C@@H]2CC(=O)N1CCN(C(=O)C2CC2)CC1	9	-2	.	.
Clc1ccc(-c2nnc(SCc3cccc4ccccc34)n2-c2ccc(Cl)cc2)cc1	8	-2	.	.
CSc1ccc(C=NNc2ccc(S(=O)(=O)Nc3ccccc3C(=O)O)cc2[N+](=O)[O-])cc1	-3	-7	20	0
C[C@@H]1CCCCO[C@@H](CN(C)CC2CC2)[C@@H](C)CN([C@H](C)CO)C(=O)c2cc(N(C)C)ccc2O1	.	.	66*	0
CC1(C)CC(=O)C=C(Nc2ccccc2NC(=O)c2cc(Cl)ccc2F)C1	-2	-3	.	.
N#C/C(=C\c1ccc(N2CCOCC2)o1)C(=O)Nc1ccc(O)cc1	-2	-39	-117	125*
CS(=O)(=O)N(Cc1ccc(Cl)cc1)c1ccc(C(=O)NCCSc2ccccn2)cc1	-2	0	2	54*
SMILES	Tn6 DDE FP	Tn7 DDE FP	CRFBP-R2 block	CRFR2-BP ag
CCOc1ccc(N/C(SCc2cccc([N+](=O)[O-])c2)=C(/C#N)C(N)=O)cc1	-8	-1	-4	-4
O=C1N=c2ccccc2=C1c1sc(=S)n(NC(=O)c2cccc(O)c2)c1O	-7	-1	65*	-12
O=[N+]([O-])c1ccc(N/N=C/c2c[nH]c3ccccc23)c(S(=O)(=O)Nc2ccc(Cl)cc2)c1	6	0	-190	94*
CS(=O)(=O)c1ccc(S(=O)CC(=O)OCc2ccccc2)c([N+](=O)[O-])c1 (stereo not given)	-5	-1	53*	5
CC(=O)N1CCCN(C(=O)c2ccc3nc(Cc4cccc(Cl)c4)oc3c2)CC1	0	-16	4	1
CCN1Cc2nnn(Cc3ccccc3)c2-c2ccccc2S1(=O)=O	-2	1	.	.
O=C(Nc1nc2c(F)cc(F)cc2s1)c1ccc([N+](=O)[O-])o1	7	-1	80*	18
O=C(CNc1ccccc1)N/N=C/c1ccc([N+](=O)[O-])o1	-4	0	85*	-1
O=C1c2cccc3c(N4CCCCC4)ccc(c23)C(=O)N1c1ccccc1O	-6	-7	-241	259*
C/C=C(\C)C(=O)OC1[C@H](OC(C)=O)C2(CO)C(CC1(C)C)C1=CCC3C4(C)CCC(O[C@@H]5O[C@H](C(=O)O)[C@@H](O[C@@H]6O[C@H](CO)[C@@H](O)[C@H](O)[C@H]6O)[C@H](O)[C@H]5O[C@H]5O[C@H](CO)[C@@H](O)[C@H](O)[C@H]5O)[C@](C)(CO)C4CCC3(C)[C@]1(C)C[C@H]2O (stereo not given in full)	.	.	-65	159*
COc1cc(N2CCCC2)c(OC)cc1/C=C1/NC(=S)NC1=O	-6	-21	-168	178*
COc1ccc(/C=C2/CC/C(=C\c3ccc(OC)c(OC)c3OC)C2=O)c(OC)c1OC	2	-11	-88	52*
Cc1cccc(-n2c(SCC(=O)N3CC(=O)Nc4ccccc43)nc3ccccc3c2=O)c1	2	5	-20	8
COc1ccc(/C=C/C(=O)NCCCNC(=O)/C=C/c2ccc(OC)c(OC)c2)cc1OC	-7	-4	5	0
O=C(CCc1c[nH]c2ccccc12)Nc1ccc(Nc2cccnc2)c(Br)c1	-3	-4	.	.
O=C(NC1CCCC1)C(c1ccncc1)N(CC1CCCO1)C(=O)Cn1nnc(-c2cccs2)n1 (stereo not given)	7	-4	-2	-5
O=C1CC(c2ccc3c(c2)OCO3)c2cc3c(cc2N1)OCO3 (stereo not given)	-4	-5	2	-1
CCCCCN1CCCCC(NC(=O)c2cc(OC)c(OC)c(OC)c2)C1=O (stereo not given)	-2	8	.	.
Cc1ccc(C(=O)N2CCN(C(=O)CN3CCOCC3)C2)cc1	-3	-4	78*	-4
C=CCN(CC#Cc1ccccc1)CC=C	-4	0	.	.
CCN(CC)C(=O)[C@H]1C[C@H](CC(=O)NC/C=C(\C)CCC=C(C)C)C(=O)N2CCc3c([nH]c4ccc(Cl)cc34)[C@]12C	7	4	75*	2
CN1Cc2nnn(Cc3ccccc3)c2-c2cc(F)ccc2S1(=O)=O	0	-3	.	.
Cc1ccc(C(=O)CSc2cc(C)[nH]c(=O)n2)cc1	0	4	6	0
Cc1nn(S(=O)(=O)c2ccc(Cl)cc2)c(C)c1Sc1ccc([N+](=O)[O-])cc1	4	2	30	2
O=C(NCc1csc(-c2cccs2)n1)c1ccccc1	-1	0	77*	0
CCn1nc([N+](=O)[O-])c(C(C#N)c2nc3cc(C(F)(F)F)ccc3s2)c(Cl)c1=O (stereo not given)	-6	7	68*	28
Cc1nnc(NC(=O)C2CCCN(c3ncccn3)C2)s1 (stereo not given)	5	-2	56*	0
N#Cc1ccsc1NC(=O)c1ccc(Cl)c([N+](=O)[O-])c1	-2	-2	72*	67*
COC(=O)[C@]12C=CCN1[C@@H](c1ccc(C(F)(F)F)cc1)c1c(c3ccccc3n1S(=O)(=O)c1ccc(C)cc1)C2	12	10	.	.

From PubChem
